From ChEMBL document CHEMBL3244407, “Synthesis of spiro[tetralin-2,2'-pyrrolidine] and spiro[indan-2,2'-pyrrolidine] derivatives as potential analgesics” (J Med Chem, 1978)
Active and inactive are the calls of the source. The rule behind the calls is not given here.

How the values were obtained:
[1] = system: Mus musculus; assay: Analgesic activity in mouse assessed as inhibition of acetic acid-induced writhing response at 30 mg/kg, po administered 30 mins prior to acetic acid-challenge relative to control; format: functional
Procedure, shortened: (§1)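 Mice in groups, dosed orally with vehicle or compound; 30 min later given dilute acetic acid ip (0.4 mL, 0.25%). Total squirming movements counted.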

[2] = system: Mus musculus; assay: Antidepressant activity in mouse assessed as reversal of reserpine-induced hypothermia measured as cumulative temperature rise at 30 mg/kg administered 17 hrs post reserpine-challenge; format: functional
Procedure, shortened: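 Groups of six mice pretreated with reserpine 2 mg/kg sc; compound given 17 h later. Gastric temperature read just before dosing (t0) and at 2, 4 and 6 h. Cumulative rise T = (t2 + t4 + t6) − 3t0, averaged per group, in °C.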

[3] = species: Mus musculus; assay: Effect on CNS activity in mouse by maximal electroshock test; format: functional, organism-based; conditions: Central nervous system
[4] = species: Mus musculus; assay: Effect on CNS activity in mouse by maximal metrazole shock test; format: functional, organism-based; conditions: Central nervous system
[5] = species: Mus musculus; assay: Effect on locomotor activity in mouse; format: functional, organism-based
[6] = species: Mus musculus; assay: Neurotoxicity in mouse by stationary rod test; format: toxicity, organism-based; conditions: in vivo
[7] = system: Mus musculus; assay: Analgesic activity in mouse assessed as inhibition of acetic acid-induced writhing response at 100 mg/kg, po administered 30 mins prior to acetic acid-challenge relative to control; format: functional; procedure, shortened: as §1
[8] = species: Mus musculus; assay: animal or person; format: functional; conditions: route oral
[9] = species: Mus musculus; assay: Analgesic activity in mouse by hot-plate test; format: functional

SMILES	inhibition in vivo at 30 mg/kg [1]	T [2]	Activity [3]	Activity [4]	Activity [5]	Activity [6]	inhibition in vivo at 100 mg/kg [7]	inhibition in vivo at 10 mg/kg [8]	ED50 [9]
COc1ccc2c(c1)CCC1(CCCN1)C2.Cl (stereo not given)	50%	0.2 °C	inactive	inactive	inactive	Non-toxic			
CN1CCCC12Cc1ccccc1C2.Cl		5.1 °C	inactive	inactive	inactive	Non-toxic	50%		
CN(C)CCCN1c2ccccc2CCc2ccccc21 [IMIPRAMINE]	50%	8 °C							
Br.CN1CCCC12CCc1cc(O)ccc1C2 (stereo not given)	75%	0.7 °C	inactive	inactive	inactive	Non-toxic			
CN1CC[C@]23c4c5ccc(O)c4O[C@H]2[C@@H](O)C=C[C@H]3[C@H]1C5.Cl [MORPHINE HYDROCHLORIDE]		0.3 °C						100%	
CN1CCCC12CCc1ccccc1C2.Cl (stereo not given)		2.7 °C	inactive	inactive	inactive	Non-toxic		100%	7.4 mg/kg
Cl.c1ccc2c(c1)CCC1(CCCN1)C2 (stereo not given)		4.5 °C	inactive	inactive	inactive	Non-toxic		100%	7.1 mg/kg
Br.COc1ccc2c(c1)CCC1(CCCN1C)C2 (stereo not given)	75%	1.2 °C	inactive	inactive	inactive	Non-toxic			
Br.Oc1ccc2c(c1)CCC1(CCCN1)C2 (stereo not given)	0%	0.7 °C	inactive	inactive	inactive	Non-toxic			
Cl.c1ccc2c(c1)CC1(CCCN1)C2		5.1 °C	inactive	inactive	inactive	Non-toxic		50%	> 30 mg/kg
